In ChEMBL document CHEMBL4330067, “Synthesis and mechanistic studies of diketo acids and their bioisosteres as potential antibacterial agents” (Eur J Med Chem, 2019):
In brackets after ≈: the same amount, converted by molar mass. Activity calls are given as the source filed them. The calls are words filed in the database; no cut-off is given here.

What was measured:
Streptococcus pneumoniae [1] = assay: Inhibition of Streptococcus pneumoniae methionine aminopeptidase 1A at 100 uM using Met-AMC as substrate relative to control
In short: (§1)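 Purified MetAP at 4 µM in 50 mM HEPES with 150 mM KCl and CoCl2 at 3 molar equivalents of enzyme. pH 7.5 for SpMetAP1a and EfMetAP1a, pH 8.0 for HsMetAP1b. Substrate L-Met-AMC at 50, 100 and 150 µM. Compounds (10 mM DMSO stocks) tested over 1 to 120 µM for % inhibition; Ki by Dixon method.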

[2] = Inhibition of Enterococcus faecalis methionine aminopeptidase 1A using Met-AMC as substrate by Dixon method; in short: as §1
[3] = Inhibition of Mycobacterium tuberculosis methionine aminopeptidase 1C using Met-AMC as substrate by Dixon method
[4] = Inhibition of Streptococcus pneumoniae methionine aminopeptidase 1A using Met-AMC as substrate by Dixon method; in short: as §1
Pseudomonas aeruginosa [5] = assay: Antibacterial activity against Pseudomonas aeruginosa MTCC 2453 after 24 hrs by broth dilution assay; assay type: functional; conditions: MTCC 2453, 24 h
In short: (§2)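 Broth dilution per NCCLS in nutrient broth, serial dilutions 1000 to 7.8 µg/mL, DMSO below 4% final. Inoculum approx. 2.5×10⁶ cells/mL, 37 °C with shaking at 150 rpm for 24 h. MIC taken as the lowest concentration with no visible growth. Ciprofloxacin served as positive control.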

Salmonella typhimurium = assay: Antibacterial activity against Salmonella typhimurium MTCC 3224 after 24 hrs by broth dilution assay; assay type: functional, Salmonella enterica subsp. enterica serovar Typhimurium; conditions: Salmonella enterica, MTCC 3224, 24 h; in short: as §2
Streptococcus pneumoniae [6] = assay: Antibacterial activity against Streptococcus pneumoniae MTCC 655 after 24 hrs by broth dilution assay; assay type: functional; conditions: MTCC 655, 24 h; in short: as §2
Enterococcus faecalis [7] = assay: Antibacterial activity against Enterococcus faecalis MTCC 439 after 24 hrs by broth dilution assay; assay type: functional; conditions: MTCC 439, 24 h; in short: as §2
Klebsiella pneumoniae [8] = assay: Antibacterial activity against Klebsiella pneumoniae ATCC 700603 after 24 hrs by broth dilution assay; assay type: functional; conditions: Klebsiella pneumoniae, 700603, 24 h; in short: as §2
Escherichia coli [9] = assay: Antibacterial activity against Escherichia coli MRC24 at 512 ug/mL after 24 hrs by broth dilution assay relative to control; assay type: functional
In short: (§3)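 Multidrug-resistant E. coli isolates in Luria broth, test range 8 to 1024 µg/mL (ciprofloxacin 0.49 to 63.3 µg/mL). Inoculum 10 µL of a 1000-fold diluted 0.1 OD600 culture, incubated overnight at 37 °C. OD read at 600 nm. % inhibition = (a−b)/a×100, with media and compound-colour blanks subtracted.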

Escherichia coli [10] = assay: Antibacterial activity against Escherichia coli MRAE32 at 512 ug/mL after 24 hrs by broth dilution assay relative to control; assay type: functional; in short: as §3
Escherichia coli [11] = assay: Antibacterial activity against Escherichia coli MROB11 at 512 ug/mL after 24 hrs by broth dilution assay relative to control; assay type: functional; in short: as §3
Escherichia coli [12] = assay: Antibacterial activity against Escherichia coli MRAE26 at 1024 ug/mL after 24 hrs by broth dilution assay relative to control; assay type: functional; in short: as §3
Escherichia coli [13] = assay: Antibacterial activity against Escherichia coli MRAE44 at 1024 ug/mL after 24 hrs by broth dilution assay; assay type: functional, organism-based; in short: as §3
Escherichia coli [14] = assay: Antibacterial activity against Escherichia coli MRA11 after overnight incubation; assay type: functional; in short: as §3
Escherichia coli [15] = assay: Antibacterial activity against Escherichia coli MRC17 after overnight incubation; assay type: functional; in short: as §3
Escherichia coli [16] = assay: Antibacterial activity against Escherichia coli MRAE26 after overnight incubation; assay type: functional; in short: as §3
Escherichia coli [17] = assay: Antibacterial activity against Escherichia coli MRAE32 after overnight incubation; assay type: functional; in short: as §3
Escherichia coli [18] = assay: Antibacterial activity against Escherichia coli MRAE44 after overnight incubation; assay type: functional; in short: as §3
Escherichia coli [19] = assay: Synergistic antibacterial activity against Escherichia coli MRA11 after 18 hrs in presence of ciprofloxacin by checkerboard method; assay type: functional; conditions: MRA11, 18 h
In short: (§4)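 Checkerboard combination with ciprofloxacin in Mueller-Hinton broth: compound 1024 to 16 µg/mL crossed with ciprofloxacin 128 to 2 µg/mL. Inoculum 5×10⁵ CFU/mL suspension, 18 h at 37 °C. Fractional inhibitory concentration index derived from the combination.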

Escherichia coli [20] = assay: Synergistic antibacterial activity against Escherichia coli MRC17 after 18 hrs in presence of ciprofloxacin by checkerboard method; assay type: functional; conditions: MRC17, 18 h; in short: as §4
Escherichia coli [21] = assay: Synergistic antibacterial activity against Escherichia coli MRA11 assessed as ciprofloxacin MIC at 16 to 1024 ug/mL after 18 hrs by checkerboard method; assay type: functional; conditions: MRA11, 18 h; in short: as §4
Escherichia coli [22] = assay: Synergistic antibacterial activity against Escherichia coli MRC17 assessed as ciprofloxacin MIC at 16 to 1024 ug/mL after 18 hrs by checkerboard method; assay type: functional; conditions: MRC17, 18 h; in short: as §4
Escherichia coli [23] = assay: Synergistic antibacterial activity against Escherichia coli MRAE33 assessed as ciprofloxacin MIC at 16 to 1024 ug/mL after 18 hrs by checkerboard method; assay type: functional; conditions: MRAE33, 18 h; in short: as §4
Escherichia coli [24] = assay: Synergistic antibacterial activity against Escherichia coli MRA11 assessed as fractional inhibitory concentration index after 18 hrs in presence of ciprofloxacin by checkerboard method; assay type: functional; in short: as §4
Escherichia coli [25] = assay: Synergistic antibacterial activity against Escherichia coli MRC17 assessed as fractional inhibitory concentration index after 18 hrs in presence of ciprofloxacin by checkerboard method; assay type: functional
In short: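 Checkerboard combination against MDR E. coli. Test agent gradient 1024–16 µg/mL crossed with ciprofloxacin 128–2 µg/mL in Mueller-Hinton broth. Wells were inoculated with a 5 × 10⁵ CFU/mL suspension and incubated 18 h at 37 °C. Interaction was expressed as the fractional inhibitory concentration index (FICI).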

Escherichia coli [26] = assay: Synergistic antibacterial activity against Escherichia coli MRAE33 assessed as fractional inhibitory concentration index after 18 hrs in presence of ciprofloxacin by checkerboard method; assay type: functional; in short: as §4
Pseudomonas aeruginosa [27] = assay: Bactericidal activity against Pseudomonas aeruginosa at 1 to 2 times MIC after 24 hrs by spectrophotometric analysis; assay type: functional, organism-based
In short: (§5)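 Growth kinetics in 50 mL nutrient broth seeded at approx. 2×10⁶ cells/mL, compound at 2MIC, MIC and ½MIC, 37 °C at 160 rpm. Ciprofloxacin 10 µg/mL as positive control. 1 mL aliquots taken every 2 h from 0 to 22 h. Turbidity read at 600 nm and OD plotted against time.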

Escherichia coli [28] = assay: Bactericidal activity against Escherichia coli at sub-MIC after 22 hrs by spectrophotometric analysis; assay type: functional, organism-based; in short: as §5
Pseudomonas aeruginosa [29] = assay: Anti-biofilm activity against Pseudomonas aeruginosa after 24 hrs by XTT assay; assay type: functional, organism-based
In short: (§6)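 Biofilm XTT reduction assay: serial dilutions 1000 to 7.8 µg/mL in tryptic soy broth, inoculum approx. 5×10⁵ CFU/mL, 37 °C for 24 h static. Non-adherent cells removed by PBS wash, XTT added, 90 min at 37 °C in dark, absorbance at 490 nm. IC50 (50% inhibition of biofilm formation) read from dose-response curves.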

Klebsiella pneumoniae [30] = assay: Anti-biofilm activity against Klebsiella pneumoniae after 24 hrs by XTT assay; assay type: functional, organism-based; in short: as §6
Enterococcus faecalis [31] = assay: Anti-biofilm activity against Enterococcus faecalis after 24 hrs by XTT assay; assay type: functional, organism-based; in short: as §6
Escherichia coli [32] = assay: Anti-biofilm activity against Escherichia coli assessed as poor cell density at 2MIC after 24 hrs by SEM analysis; assay type: functional, organism-based
Streptococcus pneumoniae [33] = assay: Induction of cellular damage in Streptococcus pneumoniae assessed as distorted cell membrane at MIC after 1 hr by TEM analysis; assay type: functional, organism-based

## Cc1c(C(=O)/C=C(\O)C(=O)N[C@H](C)C(=O)O)oc2ccc(Br)cc12
Streptococcus pneumoniae [1]
  inhibition: 98.2%
[2]
  Ki: 11.9 µM
[3]
  Ki: 9.89 µM
[4]
  Ki: 28.3 µM
Pseudomonas aeruginosa [5]
  MIC: 250 µg/mL (≈ 631 µM)
Salmonella typhimurium
  MIC: 500 µg/mL (≈ 1260 µM)
Streptococcus pneumoniae [6]
  MIC: 62.5 µg/mL (≈ 158 µM)
Enterococcus faecalis [7]
  MIC: 125 µg/mL (≈ 316 µM)
Klebsiella pneumoniae [8]
  MIC: 500 µg/mL (≈ 1260 µM)
Escherichia coli [9]
  Activity: 100%
Escherichia coli [10]
  Activity: 100%
Escherichia coli [11]
  Activity: 100%
Escherichia coli [12]
  Activity: >95%
Escherichia coli [13]
  Activity: Active
Escherichia coli [14]
  ICmax: 512 µg/mL
Escherichia coli [14]; Escherichia coli, MRA11
  MIC: 512 µg/mL (≈ 1290 µM)
Escherichia coli [15]
  ICmax: 512 µg/mL
Escherichia coli [15]; Escherichia coli, MRC17
  MIC: 512 µg/mL (≈ 1290 µM)
Escherichia coli [16]
  ICmax: 1024 µg/mL
Escherichia coli [17]
  ICmax: 512 µg/mL
Escherichia coli [18]
  ICmax: 1024 µg/mL
Escherichia coli [19]
  MIC: 512 µg/mL
Escherichia coli [20]
  MIC: 512 µg/mL
Escherichia coli [21]
  MIC: 16 µg/mL
Escherichia coli [22]
  MIC: 64 µg/mL
Escherichia coli [23]
  MIC: 2 µg/mL
Escherichia coli [24]
  fractional inhibitory concentration index (FICI): 1.125
Escherichia coli [25]
  fractional inhibitory concentration index (FICI): 1.5
Escherichia coli [26]
  fractional inhibitory concentration index (FICI): 1.0156
Pseudomonas aeruginosa [27]
  Activity: Active
Escherichia coli [28]
  Activity: Active
Pseudomonas aeruginosa [29]
  IC50: 1.69 µg/mL (≈ 4.27 µM)
Klebsiella pneumoniae [30]
  IC50: 113 µg/mL (≈ 286 µM)
Enterococcus faecalis [31]
  IC50: 1240 µg/mL (≈ 3140 µM)
Escherichia coli [32]
  Activity: Active
Streptococcus pneumoniae [33]
  Activity: Active
